p-CIP stab down = p/CIP-EGFP fusion destabilizers, primary screen, fluorescence, F442A cells; decrease of EGFP signal, % at 10 µM; 16 h; AID 1984, 2009; 290,000 tested, 0.01% active; Q05BA5;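 active means EGFP signal decrease of at least 30% at 10 µM or well 3 SD below plate mean, unless failing retest; inactive means the rest, including hits failing retest or dose response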
Target sequence (Q05BA5 1-1403): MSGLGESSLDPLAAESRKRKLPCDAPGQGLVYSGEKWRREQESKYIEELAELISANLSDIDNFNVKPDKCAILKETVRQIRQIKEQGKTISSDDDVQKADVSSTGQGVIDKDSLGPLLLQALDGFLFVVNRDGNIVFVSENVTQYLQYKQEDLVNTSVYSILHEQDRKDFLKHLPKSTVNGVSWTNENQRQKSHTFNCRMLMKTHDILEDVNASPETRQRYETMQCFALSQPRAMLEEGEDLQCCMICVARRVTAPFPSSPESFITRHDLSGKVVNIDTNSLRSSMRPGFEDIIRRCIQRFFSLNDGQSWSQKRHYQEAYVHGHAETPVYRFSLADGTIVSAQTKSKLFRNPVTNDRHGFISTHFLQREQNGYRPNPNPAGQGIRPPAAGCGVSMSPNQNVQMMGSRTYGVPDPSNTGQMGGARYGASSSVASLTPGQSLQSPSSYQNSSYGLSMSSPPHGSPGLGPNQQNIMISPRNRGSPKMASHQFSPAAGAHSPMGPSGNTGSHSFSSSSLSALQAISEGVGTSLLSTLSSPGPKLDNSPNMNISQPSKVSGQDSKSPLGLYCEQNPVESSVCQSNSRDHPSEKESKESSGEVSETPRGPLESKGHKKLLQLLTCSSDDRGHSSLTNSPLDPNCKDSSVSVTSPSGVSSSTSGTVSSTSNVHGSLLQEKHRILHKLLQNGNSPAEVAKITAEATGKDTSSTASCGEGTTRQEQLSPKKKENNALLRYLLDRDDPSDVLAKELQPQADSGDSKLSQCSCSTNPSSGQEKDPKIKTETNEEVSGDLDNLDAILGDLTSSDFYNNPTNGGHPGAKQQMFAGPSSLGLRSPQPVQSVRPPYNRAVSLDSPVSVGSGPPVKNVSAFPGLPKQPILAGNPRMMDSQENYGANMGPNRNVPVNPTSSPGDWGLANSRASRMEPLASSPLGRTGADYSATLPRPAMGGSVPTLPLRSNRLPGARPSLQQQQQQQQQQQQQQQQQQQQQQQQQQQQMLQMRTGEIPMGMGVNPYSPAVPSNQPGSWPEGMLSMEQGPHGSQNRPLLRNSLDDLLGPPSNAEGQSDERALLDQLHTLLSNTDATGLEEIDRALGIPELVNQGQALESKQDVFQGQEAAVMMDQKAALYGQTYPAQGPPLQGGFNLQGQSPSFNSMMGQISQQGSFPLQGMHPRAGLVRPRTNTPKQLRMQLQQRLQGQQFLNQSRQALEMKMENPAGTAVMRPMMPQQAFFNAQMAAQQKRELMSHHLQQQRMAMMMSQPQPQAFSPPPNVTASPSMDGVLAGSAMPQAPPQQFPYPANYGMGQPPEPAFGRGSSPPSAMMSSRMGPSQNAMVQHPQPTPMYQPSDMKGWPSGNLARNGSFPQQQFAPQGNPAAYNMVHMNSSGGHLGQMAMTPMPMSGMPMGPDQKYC
Hck Nef HTS = inhibitors of Nef-activated human Hck kinase, primary screen, biochemical, Z-Lyte FRET, 384-well, Hck-YEEI | Recombinant Hck-YEEI plus Nef, Z-Lyte FRET kinase assay | 220,000 tested, 0.68% active | inhibition, % at 20 µM | Tyrosine-protein kinase HCK (Homo sapiens), P08631;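 active means Hck-Nef kinase inhibition above about 50%, limit read from the data; inactive means inhibition below that limit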;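 further: 0% = DMSO with Hck plus Nef and 100% = Hck alone without Nef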
DSG3 Ab inh = inhibitors of pemphigus antibody binding to DSG3, primary screen, biochemical, bead-based, flow cytometry, scFv-GFP; Desmoglein-3 (Homo sapiens), P32926; DSG3-coupled beads, scFv-anti-DSG3-GFP binding; active compounds read low; binding (percent of control), % at 10 µM; 310,000 tested, 0.48% active; AID 588358, 2011;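 active means binding more than 3 SD below its plate's average and above zero; inconclusive means below that plate limit but binding exactly zero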;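 further: hits lower antibody fragment binding to DSG3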
RanGTP-Impb inh = inhibitors of RanGTP-importin-beta interaction, primary screen, biochemical, FRET, CFP-Ran, YFP-importin-beta, homogeneous; Ran GTPase (GTP-bound) - importin-beta complex; cell-free CFP-Ran/YFP-importin-beta FRET ratio; inhibition, % (concentration not given with the values); 300,000 tested, 1.1% active;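 active means more than half of the replicate wells show a fall in the fluorescence ratio signal beyond about 16%, limit read from the data, passing the limit was not always enough; inconclusive means exactly half of the replicate wells pass the set limit; inactive means fewer than half of replicates pass the limit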;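 further: 0% = DMSO wells and 100% = Ran loaded with GDP instead of GTP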
Runt-CBFb FRET = inhibitors of RUNX1 Runt–CBFb binding, primary screen, biochemical, FRET, Cerulean-Runt, Venus-CBFb, uHTS. Cerulean-Runt/Venus-CBFb FRET ratio 530/480, 1 h. inhibition, % at 20 µM. 220,000 tested, 0.46% active. AID 1496, 2009;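 active means inhibition over about 50% at 20 µM in the single-dose screen, limit read from the data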;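 further: 0% = DMSO wells and 100% = excess unlabeled CBFb competitor control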
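Schedule: protein complex preformed 1 h, compound exposure 1 h, room temperature, dark; test system: Cerulean-labeled Runt domain protein; amount: 100 nM per protein; buffer or medium: Tris 50 mM pH 7.5, KCl, K2SO4, 0.01% BSA; read-out: loss of energy transfer signal; detection: FRET fluorescence; controls: 5 µM unlabeled CBFb as full-inhibition high control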
Runt-SMMHC FRET = inhibitors of RUNX1 Runt–CBFb-SMMHC binding, primary screen, biochemical, FRET, Cerulean-Runt, Venus-CBFb-SMMHC, uHTS; 220,000 tested, 0.74% active; inhibition, % at 20 µM; Cerulean-Runt/Venus-CBFb-SMMHC FRET ratio 530/480, 1 h; AID 1434, 2008; Runt-related transcription factor 1 (Homo sapiens) + Core-binding factor subunit beta …;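 active means mean inhibition across duplicate retests at 20 µM reaching about 50%, limit read from the data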;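 further: 0% = DMSO wells and 100% = wells with excess untagged CBFb-SMMHC; inhibitors lower the FRET ratio by blocking Runt binding to CBFb-SMMHC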
Starred values were filed as active, the others as inactive. The list is not random: actives were taken first. Their share in the collection is about 2.1%.

Results for O=C(Nc1ccc2c(c1)OCCO2)C(=O)NC1CC1 ?
p-CIP stab down: 3; DSG3 Ab inh: 96; RanGTP-Impb inh: -1

What do the screens show for `COc1ccc(/C=N/Nc2ncnc3c2[nH]c2ccccc23)c(OC)c1OC`?
p-CIP stab down: -9; Hck Nef HTS: 5; DSG3 Ab inh: 102; RanGTP-Impb inh: 3; Runt-CBFb FRET: 0; Runt-SMMHC FRET: 10

Results for CCc1nn(-c2ccccc2)c2c1-c1cc(OC)c(OC)cc1C1(N2)C(=O)Nc2ccccc21 (configuration not stated) ?
p-CIP stab down: -9; Hck Nef HTS: -19; DSG3 Ab inh: 97; RanGTP-Impb inh: 31*; Runt-CBFb FRET: 0; Runt-SMMHC FRET: 0

Results for O=C(O)c1ccc(-c2ccc(/C=C3\NC(=O)N(Cc4ccc(Cl)cc4)C3=O)o2)cc1 ?
p-CIP stab down: -7; Hck Nef HTS: 18; DSG3 Ab inh: 94; Runt-CBFb FRET: 98*; Runt-SMMHC FRET: 84*

Results for CC(C)CC1NC(=O)N(CC(=O)Nc2cc(F)ccc2F)C1=O (configuration not stated) ?
DSG3 Ab inh: 109

Results for COc1ccc(/C=C(\C#N)C(=O)OCC(=O)NC2CC2)cc1 ?
p-CIP stab down: 4; Hck Nef HTS: -4; DSG3 Ab inh: 58*; RanGTP-Impb inh: 0; Runt-CBFb FRET: 0; Runt-SMMHC FRET: 1

What do the screens show for `O=C1/C(=C\c2ccccn2)SC(=S)N1c1ccc(S(=O)(=O)Nc2nccs2)cc1`?
p-CIP stab down: -10; Hck Nef HTS: 28; DSG3 Ab inh: 96; RanGTP-Impb inh: 11; Runt-CBFb FRET: 18; Runt-SMMHC FRET: -4

What do the screens show for `NC(=O)c1ccc(NC(=O)COC(=O)c2c3c(nc4ccccc24)/C(=C\c2cccs2)CCC3)cc1`?
p-CIP stab down: 0; Hck Nef HTS: 17; DSG3 Ab inh: 90; RanGTP-Impb inh: 16*; Runt-CBFb FRET: -21; Runt-SMMHC FRET: -16

How did O=S(=O)(Nc1cccc2ncccc12)c1cccs1 do in these assays?
p-CIP stab down: -1; Hck Nef HTS: 2; DSG3 Ab inh: 103; RanGTP-Impb inh: 3; Runt-CBFb FRET: -1; Runt-SMMHC FRET: 2

How did COc1cc(C)c(NC(=S)Nc2cccc(Cl)c2C)cc1OC do in these assays?
p-CIP stab down: -2; Hck Nef HTS: -1; DSG3 Ab inh: 101; RanGTP-Impb inh: 0; Runt-CBFb FRET: 5; Runt-SMMHC FRET: -2

What do the screens show for `Cc1nc2ccn(Cc3ccccc3)c(=O)c2cc1C(=O)N1CCN(c2ccc(F)cc2)CC1`?
p-CIP stab down: -27; DSG3 Ab inh: 103; RanGTP-Impb inh: 69*

How did Cc1cc(=O)oc2c(CN3CCN(C)CC3)c(O)c(Cl)cc12 do in these assays?
p-CIP stab down: -5; Hck Nef HTS: 106*; DSG3 Ab inh: 103; RanGTP-Impb inh: 14; Runt-CBFb FRET: 97*; Runt-SMMHC FRET: 136*

Results for CC1=[N+](C)c2c(ccc3cccnc23)C1(C)C ?
p-CIP stab down: -43; Hck Nef HTS: -5; DSG3 Ab inh: 79*; Runt-CBFb FRET: -15; Runt-SMMHC FRET: -80

Results for COC(=O)Cc1c(C)c2ccc(OCC(=O)N3CCOCC3)cc2oc1=O ?
p-CIP stab down: 2; Hck Nef HTS: 1; DSG3 Ab inh: 98; RanGTP-Impb inh: -1; Runt-CBFb FRET: 0; Runt-SMMHC FRET: 4

What do the screens show for `O=c1oc2c(CN3CCOCC3)c(O)ccc2c2c1CCCC2`?
p-CIP stab down: 2; Hck Nef HTS: 54*; DSG3 Ab inh: 108; RanGTP-Impb inh: 33*; Runt-CBFb FRET: 42; Runt-SMMHC FRET: 66*

How did C=CCn1c(=N)c(C(=O)NCCCOC)cc2c(=O)n3cccc(C)c3nc21 do in these assays?
p-CIP stab down: -4; Hck Nef HTS: 200*; RanGTP-Impb inh: active; Runt-CBFb FRET: 18; Runt-SMMHC FRET: 61*

What do the screens show for `Cc1nc2ccc(NC(=O)CCS(=O)(=O)c3ccc(Cl)cc3)cc2s1`?
p-CIP stab down: -10; Hck Nef HTS: 1; DSG3 Ab inh: -174*; RanGTP-Impb inh: 2; Runt-CBFb FRET: 0; Runt-SMMHC FRET: -5

Results for N=c1c(C(=O)NCc2ccco2)cc2c(=O)n3ccccc3nc2n1CCc1ccccc1 ?
p-CIP stab down: -19; Hck Nef HTS: 1; DSG3 Ab inh: 111; RanGTP-Impb inh: 130*; Runt-CBFb FRET: 12; Runt-SMMHC FRET: 38

How did COc1ccc(CN2CCOCCOCCN(Cc3ccc(OC)cc3)CCOCCOCC2)cc1 do in these assays?
p-CIP stab down: -4; Hck Nef HTS: 7; RanGTP-Impb inh: -3; Runt-CBFb FRET: 1; Runt-SMMHC FRET: -2

Results for Cc1nc2sccn2c(=O)c1S(=O)(=O)NCCc1ccc(Cl)cc1 ?
p-CIP stab down: -21; DSG3 Ab inh: -7.6*; RanGTP-Impb inh: 0

Results for CCOc1ccc(-c2csc(NC(=O)c3cccc(N4C(=O)CCC4=O)c3)n2)cc1 ?
p-CIP stab down: -9; Hck Nef HTS: 1; DSG3 Ab inh: 57*; RanGTP-Impb inh: 6; Runt-CBFb FRET: -2; Runt-SMMHC FRET: 21

How did CCC(=O)Nc1nn(C)c2nc3c(C)cccc3cc12 do in these assays?
p-CIP stab down: 7; Hck Nef HTS: 23; DSG3 Ab inh: 95; RanGTP-Impb inh: 22*; Runt-CBFb FRET: 18; Runt-SMMHC FRET: 86

What do the screens show for `O=S(=O)([N-]c1nc2ccccc2nc1-[n+]1ccccc1)c1ccccc1`?
p-CIP stab down: -8; Hck Nef HTS: -1; RanGTP-Impb inh: 3; Runt-CBFb FRET: 0; Runt-SMMHC FRET: 2

How did O=C(O)CSc1cc(C(=O)c2cc(F)ccc2O)cn2c(=O)c3c(-c4ccccc4)csc3nc12 do in these assays?
p-CIP stab down: -21; Hck Nef HTS: 52*; DSG3 Ab inh: 97; RanGTP-Impb inh: -10; Runt-CBFb FRET: -10; Runt-SMMHC FRET: -28

What do the screens show for `CC1(C)CC(=O)C/C(=N/Nc2nc3ccccc3s2)C1`?
p-CIP stab down: 2; Hck Nef HTS: 19; DSG3 Ab inh: 101; RanGTP-Impb inh: 1; Runt-CBFb FRET: 5; Runt-SMMHC FRET: -3

Results for Cc1c2c(n3c(nc4ccccc43)c1C#N)N(c1ccccc1)CC2 ?
p-CIP stab down: -21; Hck Nef HTS: 6; Runt-CBFb FRET: 16; Runt-SMMHC FRET: 79*

How did CNC(=O)c1cc2c(=O)n3cccc(C)c3nc2n(C(C)C)c1=N do in these assays?
p-CIP stab down: -19; Hck Nef HTS: 172*; DSG3 Ab inh: 101; RanGTP-Impb inh: 184*; Runt-CBFb FRET: 19; Runt-SMMHC FRET: 60*

How did Cc1ccc(S(=O)(=O)C(C#N)c2nc3ccccc3nc2N2CCCCC2)cc1 (configuration not stated) do in these assays?
p-CIP stab down: -1; Runt-CBFb FRET: -39; Runt-SMMHC FRET: -111

Results for O=S(=O)(c1ccc(Oc2ccc(S(=O)(=O)N(CCO)CCO)cc2)cc1)N(CCO)CCO ?
p-CIP stab down: 0; Hck Nef HTS: 21; DSG3 Ab inh: 98; RanGTP-Impb inh: -2; Runt-CBFb FRET: 0; Runt-SMMHC FRET: 1

How did CC1CCCN(C(=O)COC(=O)C2CCN(S(=O)(=O)c3ccc4c(c3)OCCO4)CC2)C1 (configuration not stated) do in these assays?
DSG3 Ab inh: 108; RanGTP-Impb inh: 6

What do the screens show for `CC(C)Cn1c(-c2cccs2)nc2nc3ccccc3nc21`?
p-CIP stab down: -9; Hck Nef HTS: 43; DSG3 Ab inh: 102; RanGTP-Impb inh: 8; Runt-CBFb FRET: 46; Runt-SMMHC FRET: 104*

Screening results as filed in PubChem BioAssay.
